Reference: ChEMBL document CHEMBL4811317, “Inhibitory activities of anthraquinone and xanthone derivatives against transthyretin amyloidogenesis” (Bioorg Med Chem, 2021)
Converted amounts (≈) assume the structure as drawn. The source made the active and inactive calls. No cut-off for these calls is given here.

Legend:
Transthyretin = Transthyretin (Homo sapiens, UniProt P02766, V50M); test: Inhibition of acid-mediated aggregation of TTR V30M mutant (unknown origin) expressed in Escherichia coli pretreated for 30 mins at pH 7 followed by protein dilution in acetate buffer and further incubated for 96 hrs at pH 4.6 by thioflavin-T fluorescence assay
[1] = Total clearance in Sprague-Dawley rat at 1 mg/kg, iv measured up to 8 hrs by LC-MS/MS analysis; type: ADME, organism-based; conditions: in vivo
Method in brief: (§1)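 Male Sprague Dawley rats (7 weeks old, n = 2) given compound in 10% DMSO/0.1 M phosphate pH 8.5, i.v. or p.o. Caudal-vein blood at 5 min (i.v.), 15, 30 min, 1, 2, 4, 8 h; plasma precipitated with acetonitrile/IS, LC-MS/MS. Non-compartmental analysis; bioavailability = AUC∞(p.o.)/AUC∞(i.v.).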

[2] = Tmax in Sprague-Dawley rat at 1 mg/kg, po measured up to 8 hrs by LC-MS/MS analysis; type: ADME, organism-based; conditions: in vivo; method in brief: as §1
[3] = Metabolic stability in Sprague-Dawley rat liver microsomes assessed as residual rate at 1 uM preincubated for 5 mins followed by NADPH addition and measured after 30 mins by LC-MS/MS analysis; type: ADME, Microsome; conditions: time 35 min, read-out: Stabilty
Method in brief: (§2)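 Rat liver microsomes 0.2 mg/mL with 1 μM compound, 1 mM EDTA, 0.1 M phosphate pH 7.4; 5 min preincubation, then 1 mM NADPH (final) added, 30 min at 37 °C, 60 rpm. Quenched in cold acetonitrile/internal standard, supernatant by LC-MS/MS against time zero. CLint scaled with 44.8 mg protein/g liver, 40.0 g liver/kg. At least two technical replicates.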

[4] = Volume of distribution at steady state in Sprague-Dawley rat at 1 mg/kg, iv measured up to 8 hrs by LC-MS/MS analysis; type: ADME, organism-based; conditions: in vivo, read-out: Vdss; method in brief: as §1
[5] = Permeability of the compound at 10 uM measured after 4 hrs by PAMPA based LC-MS analysis; type: ADME; conditions: read-out: permeability
Method in brief: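 PAMPA on pre-coated plates: donor 10 μM compound in 5% DMSO/0.1 M phosphate pH 6.4, acceptor 5% DMSO/0.1 M phosphate pH 7.4; 4 h at 37 °C without agitation. Donor, acceptor and initial donor solutions quantified by LC-MS/MS; recovery above 90%. Antipyrine, metoprolol, sulfasalazine as references. At least two technical replicates.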

[6] = AUC infinity in Sprague-Dawley rat at 1 mg/kg, po measured up to 8 hrs by LC-MS/MS analysis; type: ADME, organism-based; set-up: route oral, dose 1 mg/kg, time <=8; conditions: in vivo
[7] = AUC infinity in Sprague-Dawley rat at 1 mg/kg, iv measured up to 8 hrs by LC-MS/MS analysis; type: ADME, organism-based; set-up: route intravenous, dose 1 mg/kg, time <=8; conditions: in vivo
[8] = Aqueous solubility of the compound in pH 6.8 JP2 fluid measured after 4 hrs by HPLC-UV analysis; type: physicochemical
Method in brief: (§3)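 Test compound diluted from 10 mM DMSO stock 2:165 into JP 1st fluid (pH 1.2) or JP 2nd fluid (pH 6.8); mixed 4 h at 37 °C with rotation at 1000 rpm, then filtered through 0.45 μm PVDF by centrifugation. At least two technical replicates.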

[9] = molecular target: Transthyretin (Homo sapiens) (UniProt P02766); test: Binding affinity to TTR V30M mutant (unknown origin) expressed in Escherichia coli by isothermal titration calorimetry
[10] = Cmax in Sprague-Dawley rat at 1 mg/kg, po measured up to 8 hrs by LC-MS/MS analysis; type: ADME, organism-based; set-up: route oral, dose 1 mg/kg, time <=8; conditions: in vivo; method in brief: as §1
[11] = Elimination half life in Sprague-Dawley rat at 1 mg/kg, iv measured up to 8 hrs by LC-MS/MS analysis; type: ADME, organism-based; conditions: in vivo, read-out: beta t1/2 (converted); method in brief: as §1
[12] = Bioavailability in Sprague-Dawley rat at 1 mg/kg, iv measured up to 8 hrs by LC-MS/MS analysis; type: ADME, organism-based; conditions: in vivo; method in brief: as §1
[13] = Protein binding in Sprague-Dawley rat plasma assessed as unbound fraction at 1 uM measured after 4 hrs by equilibrium dialysis assay; type: ADME, cell-free
Method in brief: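 Rat plasma spiked at 1 μM, equilibrium dialysis (8K MWCO) against 0.1 M phosphate pH 7.4 for 4 h at 37 °C, 1000 rpm. Unbound fraction = buffer/plasma concentration ratio. At least two technical replicates.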

[14] = Metabolic stability in Sprague-Dawley rat liver microsomes assessed as residual rate at 1 uM measured after 30 mins by LC-MS/MS analysis; type: ADME, Microsome; conditions: read-out: Stabilty
[15] = Elimination half life in Sprague-Dawley rat at 1 mg/kg, po measured up to 8 hrs by LC-MS/MS analysis; type: ADME, organism-based; conditions: in vivo, read-out: beta t1/2 (converted); method in brief: as §1
[16] = Cmax in Sprague-Dawley rat at 1 mg/kg, iv measured up to 8 hrs by LC-MS/MS analysis; type: ADME, organism-based; set-up: route intravenous, dose 1 mg/kg, time <=8; conditions: in vivo; method in brief: as §1
[17] = Intrinsic clearance in Sprague-Dawley rat liver microsomes at 1 uM preincubated for 5 mins followed by NADPH addition and measured after 30 mins by LC-MS/MS analysis; type: ADME, Microsome; conditions: time 35 min, read-out: CLH; method in brief: as §2
[18] = Aqueous solubility of the compound in pH 1.2 JP1 fluid measured after 4 hrs ny HPLC-UV analysis; type: physicochemical; method in brief: as §3

| IC50 (Transthyretin) [µM] | Compound | further results |
| --- | --- | --- |
| 12 | O=C(O)c1cc(O)c2c(c1)C(=O)c1cccc(O)c1C2=O [RHEIN] | – |
| 22 | CCOc1cccc2c1C(=O)c1ccc(C(=O)O)cc1C2=O | – |
| > 100 | Cc1cc(O)c2c(c1)C(=O)c1cccc(O)c1C2=O [CHRYSOPHANOL] | – |
| > 100 | Cc1ccc2oc3ccccc3c(=O)c2c1 | – |
| 13 | O=C(O)c1ccc2oc3cccc(Cl)c3c(=O)c2c1 | – |
| > 100 | O=C(O)c1ccc2oc3cc(Cl)ccc3c(=O)c2c1 | – |
| 6.5 | Cc1cc(C(=O)O)cc2c(=O)c3ccccc3oc12 | clearance [1]: 2.22 mL/min/kg; Tmax [2]: 0.25 h; remaining at 0.5 h, 1 µM [3]: 88%; Vd [4]: 0.148 L/kg; Papp at 4 h, 10 µM [5]: 18 ×10⁻⁶ cm/s; AUC(0-inf) [6]: 2620 ng·h/mL; AUC(0-inf) [7]: 7520 ng·h/mL; solubility at 4 h [8]: > 100 µM; Activity [9]: Active; Cmax [10]: 476 ng/mL; half-life [11]: 2.4 h; bioavailability [12]: 34.9%; fraction unbound at 4 h, 1 µM [13]: 0.0073; remaining at 0.5 h, 1 µM [14]: 88%; half-life [15]: 4.4 h; Cmax [16]: 19200 ng/mL; CLint scaled at 1 µM [17]: 35.7 mL/min/kg; solubility at 4 h [18]: 2 µM (≈ 0.508 µg/mL) |
| > 100 | O=C(O)c1cc(C(=O)O)c2c(c1)C(=O)c1ccccc1C2=O | – |
| 12 | O=C1c2ccc(O)cc2C(=O)c2c1ccc(O)c2O | – |
| 12 | O=C1c2ccccc2C(=O)c2c(O)c(O)cc(O)c21 [PURPURIN] | – |
| 22 | O=C(O)c1ccc2oc3ccccc3c(=O)c2c1 | – |
| 9.1 | O=C(O)c1cc(Cl)c2oc3c(Cl)cccc3c(=O)c2c1 | – |
| 13 | Cc1cc(C(=O)O)cc2c1C(=O)c1ccccc1C2=O | – |
| > 100 | Cc1ccc2c(=O)c3ccccc3oc2c1 | – |
| 5.4 | CC(=O)Oc1cccc2c1C(=O)c1c(OC(C)=O)cc(C(=O)O)cc1C2=O [DIACEREIN] | – |
| 10 | O=C(O)c1ccc2c(=O)c3cc(Cl)ccc3oc2c1 | – |
| 45 | Cc1cc(C(=O)O)c2c(c1)C(=O)c1ccccc1C2=O | – |
| 7.7 | O=C(O)c1ccc2c(=O)c3cccc(Cl)c3oc2c1 | – |
| > 100 | O=C1c2ccccc2C(=O)c2c(O)ccc(O)c21 [QUINIZARIN] | – |
| 28 | O=C(O)c1ccc2c(c1)C(=O)c1ccccc1C2=O | – |

| Compound | IC50 (Transthyretin) [µM] | further results |
| --- | --- | --- |
| Cc1cc(O)c2c(c1)C(=O)c1cc(O)cc(O)c1C2=O [EMODIN] | > 100 | – |
| CC(C)=CCc1c(O)cc2oc3cc(O)c(O)c(CC=C(C)C)c3c(=O)c2c1O | 10 | – |
